From ChEMBL document CHEMBL2177085 (J Med Chem, 2012)

Experiments:
[1] = molecular target: Angiopoietin-1 receptor (Homo sapiens) (UniProt Q02763); assay: Inhibition of TIE2 assessed as enzyme residual activity at 10 uM relative to untreated control
How it was run: (§1)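 Residual kinase activity at 10 μM compound, determined by a commercial kinase profiling service (Millipore) across 15 kinases of different classes. Each compound tested in duplicate.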

[2] = molecular target: Protein kinase C epsilon type (Homo sapiens) (UniProt Q02156); assay: Inhibition of PKCepsilon assessed as enzyme residual activity at 10 uM relative to untreated control; how it was run: as §1
[3] = molecular target: Protein kinase C gamma type (Homo sapiens) (UniProt P05129); assay: Inhibition of PKCgamma assessed as enzyme residual activity at 10 uM relative to untreated control; how it was run: as §1
[4] = molecular target: Protein kinase C alpha type (Homo sapiens) (UniProt P17252); assay: Inhibition of PKCalpha assessed as enzyme residual activity at 10 uM relative to untreated control; how it was run: as §1
[5] = molecular target: Hepatocyte growth factor receptor (Homo sapiens) (UniProt P08581); assay: Inhibition of MET assessed as enzyme residual activity at 10 uM relative to untreated control; how it was run: as §1
[6] = molecular target: Glycogen synthase kinase-3 beta (Homo sapiens, UniProt P49841); assay: Inhibition of GSK3beta assessed as enzyme residual activity at 10 uM relative to untreated control; how it was run: as §1
[7] = molecular target: Epidermal growth factor receptor (Homo sapiens) (UniProt P00533); assay: Inhibition of EGFR assessed as enzyme residual activity at 10 uM relative to untreated control; how it was run: as §1
[8] = molecular target: CDK6/cyclin D3 (Homo sapiens) (UniProt P30281+Q00534); assay: Inhibition of CDK6/cyclinD3 assessed as enzyme residual activity at 10 uM relative to untreated control; format: protein-complex assay; how it was run: as §1
MKN-45 [9] = assay: Induction of apoptosis in human MKN45 assessed as accumulation at subG1 phase at 15 uM incubated for 7 days by flow cytometry (reference value: 10.9 +/- 3.2%); format: functional
MKN-45 [10] = assay: Induction of apoptosis in human MKN45 assessed as accumulation at subG1 phase at 10 uM incubated for 7 days by flow cytometry (reference value: 10.9 +/- 3.2%); format: functional
MOLM-14 [11] = assay: Cytotoxic activity against human MOLM14 cells assessed as cell viability at 1 uM incubated for 3 days by MTT assay; format: functional; conditions: MOLM-14, 72 h, read-out: Activity
How it was run: (§2)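 MTT viability: exponentially growing cells, 10 000 viable cells/well in RPMI plated overnight, then exposed to test compounds for 3 days (HT-29, Molm-14) or 5 days (Mkn-45) at 37 °C, 5% CO2. MTT added for 4 h, then SDS/HCl solubilization overnight and absorbance read at 562 nm. Viability is expressed relative to untreated cells (100%). Triplicate.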

MOLM-14 [12] = assay: Cytotoxic activity against human MOLM14 cells assessed as cell viability at 0.5 uM incubated for 3 days by MTT assay; format: functional; conditions: MOLM-14, 72 h, read-out: Activity; how it was run: as §2
MKN-45 [13] = assay: Cytotoxic activity against human MKN45 cells assessed as cell viability at 20 uM incubated for 5 days by MTT assay; format: functional; conditions: MKN-45, 120 h, read-out: Activity; how it was run: as §2
MKN-45 [14] = assay: Cytotoxic activity against human MKN45 cells assessed as cell viability at 10 uM incubated for 5 days by MTT assay; format: functional; conditions: MKN-45, 120 h, read-out: Activity; how it was run: as §2

Sequence of Angiopoietin-1 receptor (Homo sapiens) (Q02763 whole entry): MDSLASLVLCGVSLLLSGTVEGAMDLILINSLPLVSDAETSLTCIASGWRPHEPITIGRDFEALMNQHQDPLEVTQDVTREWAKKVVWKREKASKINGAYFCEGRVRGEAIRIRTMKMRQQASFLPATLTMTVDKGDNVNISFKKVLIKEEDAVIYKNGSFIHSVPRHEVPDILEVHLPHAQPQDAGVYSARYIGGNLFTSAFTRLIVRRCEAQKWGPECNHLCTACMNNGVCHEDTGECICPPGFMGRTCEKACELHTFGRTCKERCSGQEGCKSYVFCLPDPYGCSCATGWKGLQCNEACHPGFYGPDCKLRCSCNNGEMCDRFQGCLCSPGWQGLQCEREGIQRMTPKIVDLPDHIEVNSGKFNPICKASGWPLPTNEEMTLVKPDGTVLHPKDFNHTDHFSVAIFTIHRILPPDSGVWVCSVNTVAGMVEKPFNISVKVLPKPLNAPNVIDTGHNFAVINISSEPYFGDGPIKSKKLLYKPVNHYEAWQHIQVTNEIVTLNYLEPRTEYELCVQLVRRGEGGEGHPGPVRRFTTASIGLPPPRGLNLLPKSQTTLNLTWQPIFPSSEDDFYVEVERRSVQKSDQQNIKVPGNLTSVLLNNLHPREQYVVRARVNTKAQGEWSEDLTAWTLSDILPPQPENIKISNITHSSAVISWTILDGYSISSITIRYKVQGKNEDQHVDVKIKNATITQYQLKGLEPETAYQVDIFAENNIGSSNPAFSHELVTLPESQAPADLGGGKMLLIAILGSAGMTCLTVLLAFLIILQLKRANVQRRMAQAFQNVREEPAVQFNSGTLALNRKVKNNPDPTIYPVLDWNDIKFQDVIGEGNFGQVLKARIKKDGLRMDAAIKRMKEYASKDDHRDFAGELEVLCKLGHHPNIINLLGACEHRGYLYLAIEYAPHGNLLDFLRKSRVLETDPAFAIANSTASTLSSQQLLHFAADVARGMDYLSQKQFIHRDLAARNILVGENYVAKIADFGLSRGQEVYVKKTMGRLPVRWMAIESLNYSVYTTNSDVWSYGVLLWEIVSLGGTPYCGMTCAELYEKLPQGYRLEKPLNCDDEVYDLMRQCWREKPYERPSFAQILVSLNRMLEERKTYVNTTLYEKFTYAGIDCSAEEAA
Sequence of Glycogen synthase kinase-3 beta (P49841 whole entry, looked up): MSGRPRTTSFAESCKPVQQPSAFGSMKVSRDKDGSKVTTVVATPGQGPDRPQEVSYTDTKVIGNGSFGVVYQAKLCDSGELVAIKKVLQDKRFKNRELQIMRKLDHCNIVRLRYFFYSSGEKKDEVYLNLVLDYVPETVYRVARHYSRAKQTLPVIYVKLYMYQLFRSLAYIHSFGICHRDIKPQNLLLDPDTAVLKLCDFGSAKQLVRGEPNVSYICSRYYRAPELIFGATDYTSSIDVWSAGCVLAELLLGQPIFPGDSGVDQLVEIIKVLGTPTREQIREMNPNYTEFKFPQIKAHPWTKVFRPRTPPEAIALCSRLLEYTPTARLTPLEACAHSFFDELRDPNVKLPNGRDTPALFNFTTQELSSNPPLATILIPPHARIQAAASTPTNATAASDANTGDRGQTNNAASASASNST
Sequence of Protein kinase C epsilon type (Homo sapiens) (Q02156 whole entry): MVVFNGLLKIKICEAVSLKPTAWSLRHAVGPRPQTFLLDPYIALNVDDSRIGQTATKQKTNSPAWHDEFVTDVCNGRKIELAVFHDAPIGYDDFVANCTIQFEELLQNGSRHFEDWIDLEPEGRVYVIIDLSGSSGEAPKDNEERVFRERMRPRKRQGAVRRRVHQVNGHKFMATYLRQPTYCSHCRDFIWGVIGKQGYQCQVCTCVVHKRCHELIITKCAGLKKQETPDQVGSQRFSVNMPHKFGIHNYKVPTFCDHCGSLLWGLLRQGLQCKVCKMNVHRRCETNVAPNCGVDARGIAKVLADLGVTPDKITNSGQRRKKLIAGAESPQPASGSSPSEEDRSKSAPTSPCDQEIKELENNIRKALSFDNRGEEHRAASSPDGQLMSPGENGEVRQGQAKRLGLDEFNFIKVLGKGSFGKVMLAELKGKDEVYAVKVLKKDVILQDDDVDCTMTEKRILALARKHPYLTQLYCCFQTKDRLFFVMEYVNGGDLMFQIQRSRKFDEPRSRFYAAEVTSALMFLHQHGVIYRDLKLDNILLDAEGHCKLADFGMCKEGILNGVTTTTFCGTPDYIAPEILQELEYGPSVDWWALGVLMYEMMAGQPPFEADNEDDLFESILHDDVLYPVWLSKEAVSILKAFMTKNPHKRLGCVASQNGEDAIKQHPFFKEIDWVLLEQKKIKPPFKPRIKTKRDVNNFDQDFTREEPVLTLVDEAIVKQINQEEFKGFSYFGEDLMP
Sequence of Hepatocyte growth factor receptor (Homo sapiens) (P08581 whole entry): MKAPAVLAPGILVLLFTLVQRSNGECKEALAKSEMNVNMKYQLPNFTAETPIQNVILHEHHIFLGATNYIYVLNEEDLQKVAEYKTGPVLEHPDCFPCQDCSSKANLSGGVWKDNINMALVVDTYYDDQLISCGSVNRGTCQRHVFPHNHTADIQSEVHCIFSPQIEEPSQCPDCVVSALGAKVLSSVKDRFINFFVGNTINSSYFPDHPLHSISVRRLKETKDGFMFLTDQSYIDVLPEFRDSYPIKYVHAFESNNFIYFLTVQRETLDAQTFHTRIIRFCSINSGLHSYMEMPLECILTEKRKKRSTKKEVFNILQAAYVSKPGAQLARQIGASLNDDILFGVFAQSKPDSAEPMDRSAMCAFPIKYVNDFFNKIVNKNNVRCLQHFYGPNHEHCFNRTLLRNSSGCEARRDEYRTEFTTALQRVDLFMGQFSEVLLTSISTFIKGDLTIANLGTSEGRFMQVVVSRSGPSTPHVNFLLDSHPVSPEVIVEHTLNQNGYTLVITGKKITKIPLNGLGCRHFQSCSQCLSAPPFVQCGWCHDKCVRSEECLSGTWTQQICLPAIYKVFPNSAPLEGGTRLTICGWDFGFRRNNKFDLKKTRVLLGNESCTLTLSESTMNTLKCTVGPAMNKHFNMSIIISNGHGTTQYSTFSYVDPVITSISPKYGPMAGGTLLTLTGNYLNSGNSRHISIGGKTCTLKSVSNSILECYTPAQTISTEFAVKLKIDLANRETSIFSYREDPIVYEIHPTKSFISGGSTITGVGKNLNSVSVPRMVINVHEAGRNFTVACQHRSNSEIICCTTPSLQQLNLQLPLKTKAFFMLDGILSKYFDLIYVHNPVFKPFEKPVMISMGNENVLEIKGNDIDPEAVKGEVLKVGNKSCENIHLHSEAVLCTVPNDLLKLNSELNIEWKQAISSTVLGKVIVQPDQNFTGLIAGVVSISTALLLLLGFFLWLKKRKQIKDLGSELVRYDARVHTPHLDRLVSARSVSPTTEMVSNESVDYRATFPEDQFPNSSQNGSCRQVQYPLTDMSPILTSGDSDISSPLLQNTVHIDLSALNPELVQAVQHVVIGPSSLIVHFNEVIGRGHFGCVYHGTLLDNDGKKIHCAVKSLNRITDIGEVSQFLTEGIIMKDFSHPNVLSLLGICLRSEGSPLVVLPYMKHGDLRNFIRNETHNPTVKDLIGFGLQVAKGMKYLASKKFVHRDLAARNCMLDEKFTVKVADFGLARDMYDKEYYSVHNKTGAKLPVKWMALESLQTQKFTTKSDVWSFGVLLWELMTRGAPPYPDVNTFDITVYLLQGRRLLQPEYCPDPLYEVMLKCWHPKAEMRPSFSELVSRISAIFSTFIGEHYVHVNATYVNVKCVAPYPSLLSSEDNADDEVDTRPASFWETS

## COc1cc(C2=C(c3c[nH]c4cnccc34)C(=O)NC2=O)cc(OC)c1OC
[1]
  Activity: 116%
[2]
  Activity: 75%
[3]
  Activity: 83%
[4]
  Activity: 80%
[5]
  Activity: 83%
[6]
  Activity: 2%
[7]
  Activity: 111%
[8]
  Activity: 103%
MKN-45 [9]
  Activity: 22.9%
MKN-45 [10]
  Activity: 16.5%
MOLM-14 [11]
  viability at 1 µM: 54.2%
MOLM-14 [12]
  viability at 0.5 µM: 73.4%
MKN-45 [13]
  viability at 20 µM: 101%
MKN-45 [14]
  viability at 10 µM: 108%
